Experimental data taken from ChEMBL document CHEMBL1139366, “Non-peptide macrocyclic histone deacetylase inhibitors” (J Med Chem, 2009).

Key:
[1] = tested on: DU-145; test: Cytotoxicity against human DU145 cells after 72 hrs by trypan blue exclusion assay; type: functional, cell-based; conditions: DU-145, 72 h
Summary of the method: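 DU-145 prostate cancer cells kept in recommended complete medium at 37 °C, 5% CO₂, passaged 24 h before dosing. Compounds taken from 10 mM DMSO stocks and diluted in DMSO plus fresh medium, final DMSO 0.1%; control wells got fresh medium only. Viability read by trypan blue staining after 72 h. EC₅₀ = concentration giving 50% loss of viability, from duplicate of four simultaneous experiments.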

[2] = tested on: HMEC; test: Cytotoxicity against HMEC after 72 hrs by trypan blue exclusion assay; type: ADME, cell-based; conditions: Homo sapiens
[3] = Cytotoxicity against human primary lung fibroblasts after 72 hrs by trypan blue exclusion assay; type: ADME, cell-based; conditions: Fibroblast
[4] = tested on: SK-MES-1; test: Cytotoxicity against human SKMES1 cells after 72 hrs by trypan blue exclusion assay; type: functional, cell-based; conditions: SK-MES-1, 72 h
[5] = tested on: NCI-H69; test: Cytotoxicity against human NCI-H69 cells after 72 hrs by trypan blue exclusion assay; type: functional, cell-based; conditions: NCI-H69, 72 h
[6] = target: Histone deacetylase (HDAC1 and HDAC2) (Homo sapiens, UniProt Q13547+Q92769); test: Inhibition of HDAC1/2 from human HeLa cells nuclear extract by cell free fluorimetric assay; type: cell-based
[7] = target: T1, Histone deacetylase 8 (Homo sapiens, UniProt Q9BY41); test: Inhibition of HDAC8 from human HeLa cells nuclear extract by cell free fluorimetric assay
T1 sequence (Q9BY41 whole entry): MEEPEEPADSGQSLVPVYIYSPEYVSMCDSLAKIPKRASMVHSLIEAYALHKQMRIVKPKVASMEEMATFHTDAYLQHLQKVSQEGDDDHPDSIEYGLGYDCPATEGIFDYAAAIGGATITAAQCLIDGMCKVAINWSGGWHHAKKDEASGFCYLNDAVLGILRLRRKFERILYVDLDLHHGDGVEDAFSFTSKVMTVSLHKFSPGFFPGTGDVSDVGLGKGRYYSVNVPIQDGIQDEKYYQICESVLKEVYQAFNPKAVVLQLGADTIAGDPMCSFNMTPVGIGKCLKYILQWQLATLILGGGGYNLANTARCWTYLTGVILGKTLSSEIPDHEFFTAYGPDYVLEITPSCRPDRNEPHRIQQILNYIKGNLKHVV

[8] = target: T2, Protein deacetylase HDAC6 (Homo sapiens, UniProt Q9UBN7); test: Inhibition of HDAC6 from human HeLa cells nuclear extract by cell free fluorimetric assay
T2 sequence (Q9UBN7 whole entry): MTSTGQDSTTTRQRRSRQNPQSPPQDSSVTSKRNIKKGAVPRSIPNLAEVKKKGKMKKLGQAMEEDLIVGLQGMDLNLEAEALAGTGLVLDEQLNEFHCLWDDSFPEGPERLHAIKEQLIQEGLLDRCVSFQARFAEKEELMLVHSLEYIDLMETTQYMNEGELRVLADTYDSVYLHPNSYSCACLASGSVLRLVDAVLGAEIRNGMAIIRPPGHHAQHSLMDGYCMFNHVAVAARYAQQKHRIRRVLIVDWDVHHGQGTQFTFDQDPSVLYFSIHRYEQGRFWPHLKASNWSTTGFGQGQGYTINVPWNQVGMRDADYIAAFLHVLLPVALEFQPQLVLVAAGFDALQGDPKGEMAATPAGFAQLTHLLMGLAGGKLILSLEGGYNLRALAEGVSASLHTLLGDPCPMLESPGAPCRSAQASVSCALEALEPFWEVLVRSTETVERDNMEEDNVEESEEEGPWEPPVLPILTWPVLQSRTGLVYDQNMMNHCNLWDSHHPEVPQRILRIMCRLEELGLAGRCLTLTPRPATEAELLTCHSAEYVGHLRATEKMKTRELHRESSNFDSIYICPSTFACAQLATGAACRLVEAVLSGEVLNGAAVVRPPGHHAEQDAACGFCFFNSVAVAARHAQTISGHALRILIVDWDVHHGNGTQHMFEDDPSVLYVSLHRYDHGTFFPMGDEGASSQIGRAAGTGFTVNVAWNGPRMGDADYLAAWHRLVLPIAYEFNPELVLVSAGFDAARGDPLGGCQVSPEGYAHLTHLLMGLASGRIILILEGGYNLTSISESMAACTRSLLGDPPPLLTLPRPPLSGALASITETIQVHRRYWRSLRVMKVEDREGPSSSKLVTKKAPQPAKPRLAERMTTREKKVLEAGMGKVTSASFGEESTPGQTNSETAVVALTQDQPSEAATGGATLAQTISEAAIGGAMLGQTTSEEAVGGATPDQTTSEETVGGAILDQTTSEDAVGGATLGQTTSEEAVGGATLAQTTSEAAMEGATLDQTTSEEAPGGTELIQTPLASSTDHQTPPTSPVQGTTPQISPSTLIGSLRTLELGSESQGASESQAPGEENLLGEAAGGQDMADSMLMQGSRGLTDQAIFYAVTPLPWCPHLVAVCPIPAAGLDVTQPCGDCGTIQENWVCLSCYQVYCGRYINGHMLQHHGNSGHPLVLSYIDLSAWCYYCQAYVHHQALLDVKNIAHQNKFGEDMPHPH

SMILES	IC50 [6] [µM]	IC50 [7] [µM]	IC50 [8] [µM]	EC50 [1] [µM]	EC50 [2] [µM]	EC50 [3] [µM]	EC50 [4] [µM]	EC50 [5] [µM]
CC[C@H]1OC(=O)[C@H](C)[C@@H](O[C@H]2C[C@@](C)(OC)[C@@H](O)[C@H](C)O2)[C@H](C)[C@@H](O[C@@H]2O[C@H](C)C[C@H](N(C)Cc3ccc(NC(=O)CCCCCCC(=O)NO)cc3)[C@H]2O)[C@](C)(O)C[C@@H](C)CN(C)[C@H](C)[C@@H](O)[C@]1(C)O [AZITHROMYCINARYLALKYLHYDROXAMIC ACID]	0.1071			> 25				
CC[C@H]1OC(=O)[C@H](C)[C@@H](O[C@H]2C[C@@](C)(OC)[C@@H](O)[C@H](C)O2)[C@H](C)[C@@H](O[C@@H]2O[C@H](C)C[C@H](N(C)Cc3ccc(-c4cn(CCCCCCCC(=O)NO)nn4)cc3)[C@H]2O)[C@](C)(O)C[C@@H](C)CN(C)[C@H](C)[C@@H](O)[C@]1(C)O	0.0589	7.13		5.89	> 10	> 10	4.89	4.56
CC[C@H]1OC(=O)[C@H](C)[C@@H](O[C@H]2C[C@@](C)(OC)[C@@H](O)[C@H](C)O2)[C@H](C)[C@@H](O[C@@H]2O[C@H](C)C[C@H](N(C)Cc3ccc(-c4cn(CCCCCCCC(=O)NO)nn4)cc3)[C@H]2O)[C@](C)(OC)C[C@@H](C)C(=O)[C@H](C)[C@@H](O)[C@]1(C)O	0.0556			6.97	> 10	> 10	4.89	5.67
CC[C@H]1OC(=O)[C@H](C)[C@@H](O)[C@H](C)[C@@H](O[C@@H]2O[C@H](C)C[C@H](N(C)Cc3ccc(-c4cn(CCCCCCC(=O)NO)nn4)cc3)[C@H]2O)[C@](C)(OC)C[C@@H](C)C(=O)[C@H](C)[C@@H](O)[C@]1(C)O	0.0019		0.148	1.05	> 10	> 10	1.28	1.49
O=C(CCCCCCC(=O)Nc1ccccc1)NO [VORINOSTAT]				2.12				
CC[C@H]1OC(=O)[C@H](C)[C@@H](O[C@H]2C[C@@](C)(OC)[C@@H](O)[C@H](C)O2)[C@H](C)[C@@H](O[C@@H]2O[C@H](C)C[C@H](N(C)Cc3ccc(-c4cn(CCCCCCCCC(=O)NO)nn4)cc3)[C@H]2O)[C@](C)(O)C[C@@H](C)CN(C)[C@H](C)[C@@H](O)[C@]1(C)O	0.1455	11.1		> 10	> 10	> 10	7.54	8.45
CC[C@H]1OC(=O)[C@H](C)[C@@H](O)[C@H](C)[C@@H](O[C@@H]2O[C@H](C)C[C@H](N(C)Cc3ccc(NC(=O)CCCCCCC(=O)NO)cc3)[C@H]2O)[C@](C)(O)C[C@@H](C)CN(C)[C@H](C)[C@@H](O)[C@]1(C)O [DESCLASINOSE AZITHROMYCINARYLALKYL HYDROXAMATE]	0.1098			< 25				
CC[C@H]1OC(=O)[C@H](C)[C@@H](O[C@H]2C[C@@](C)(OC)[C@@H](O)[C@H](C)O2)[C@H](C)[C@@H](O[C@@H]2O[C@H](C)C[C@H](N(C)Cc3ccc(-c4cn(CCCCCCCCCC(=O)NO)nn4)cc3)[C@H]2O)[C@](C)(O)C[C@@H](C)CN(C)[C@H](C)[C@@H](O)[C@]1(C)O	0.2267							
CC[C@H]1OC(=O)[C@H](C)[C@@H](O[C@H]2C[C@@](C)(OC)[C@@H](O)[C@H](C)O2)[C@H](C)[C@@H](O[C@@H]2O[C@H](C)C[C@H](N(C)Cc3ccc(-c4cn(CCCCCCCCC(=O)NO)nn4)cc3)[C@H]2O)[C@](C)(OC)C[C@@H](C)C(=O)[C@H](C)[C@@H](O)[C@]1(C)O	0.1698			8.14	> 10	> 10	7.12	7.29
CC[C@H]1OC(=O)[C@H](C)[C@@H](O)[C@H](C)[C@@H](O[C@@H]2O[C@H](C)C[C@H](N(C)Cc3ccc(-c4cn(CCCCCCCC(=O)NO)nn4)cc3)[C@H]2O)[C@](C)(O)C[C@@H](C)CN(C)[C@H](C)[C@@H](O)[C@]1(C)O	0.0724	6.78		5.68	> 10	> 10	4.67	3.99
CC[C@H]1OC(=O)[C@H](C)[C@@H](O[C@H]2C[C@@](C)(OC)[C@@H](O)[C@H](C)O2)[C@H](C)[C@@H](O[C@@H]2O[C@H](C)C[C@H](N(C)Cc3ccc(-c4cn(CCCCCCCCCC(=O)NO)nn4)cc3)[C@H]2O)[C@](C)(OC)C[C@@H](C)C(=O)[C@H](C)[C@@H](O)[C@]1(C)O	0.2234							

The next lines start with results.

IC50 [6] [µM]	IC50 [7] [µM]	IC50 [8] [µM]	SMILES	EC50 [1] [µM]	EC50 [2] [µM]	EC50 [3] [µM]	EC50 [4] [µM]	EC50 [5] [µM]
0.123			CC[C@H]1OC(=O)[C@H](C)[C@@H](O)[C@H](C)[C@@H](O[C@@H]2O[C@H](C)C[C@H](N(C)Cc3ccc(-c4cn(CCCCCCCC(=O)NO)nn4)cc3)[C@H]2O)[C@](C)(OC)C[C@@H](C)C(=O)[C@H](C)[C@@H](O)[C@]1(C)O	5.78	> 10	> 10	4.45	5.09
0.037			CC[C@H]1OC(=O)[C@H](C)[C@@H](O[C@H]2C[C@@](C)(OC)[C@@H](O)[C@H](C)O2)[C@H](C)[C@@H](O[C@@H]2O[C@H](C)C[C@H](N(C)Cc3ccc(-c4cn(CCCCCC(=O)NO)nn4)cc3)[C@H]2O)[C@](C)(OC)C[C@@H](C)C(=O)[C@H](C)[C@@H](O)[C@]1(C)O	2.98	> 10	> 10	2.15	2.67
0.0443			CC[C@H]1OC(=O)[C@H](C)[C@@H](O)[C@H](C)[C@@H](O[C@@H]2O[C@H](C)C[C@H](N(C)Cc3ccc(-c4cn(CCCCCC(=O)NO)nn4)cc3)[C@H]2O)[C@](C)(OC)C[C@@H](C)C(=O)[C@H](C)[C@@H](O)[C@]1(C)O	3.29	> 10	> 10	1.95	1.92
0.0888	3.74		CC[C@H]1OC(=O)[C@H](C)[C@@H](O)[C@H](C)[C@@H](O[C@@H]2O[C@H](C)C[C@H](N(C)Cc3ccc(-c4cn(CCCCCC(=O)NO)nn4)cc3)[C@H]2O)[C@](C)(O)C[C@@H](C)CN(C)[C@H](C)[C@@H](O)[C@]1(C)O	1.24	> 10	> 10	1.68	1.77
0.0916	4.73		CC[C@H]1OC(=O)[C@H](C)[C@@H](O[C@H]2C[C@@](C)(OC)[C@@H](O)[C@H](C)O2)[C@H](C)[C@@H](O[C@@H]2O[C@H](C)C[C@H](N(C)Cc3ccc(-c4cn(CCCCCC(=O)NO)nn4)cc3)[C@H]2O)[C@](C)(O)C[C@@H](C)CN(C)[C@H](C)[C@@H](O)[C@]1(C)O	1.45	> 10	> 10	1.79	1.92
